Compound activity as filed in PubChem BioAssay.
APJ antagonist: APJ receptor antagonism; actives 0.32% (n = 330,000); CHO-K1 APJ beta-arrestin complementation, luminescence; P35414; inhibition, % at 20 µM;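 active = inhibition above about 40% at 20 µM, limit read from the data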;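 note: cells challenged with 10 nM apelin-13 agonist together with compound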
Target sequence (P35414 whole entry, looked up): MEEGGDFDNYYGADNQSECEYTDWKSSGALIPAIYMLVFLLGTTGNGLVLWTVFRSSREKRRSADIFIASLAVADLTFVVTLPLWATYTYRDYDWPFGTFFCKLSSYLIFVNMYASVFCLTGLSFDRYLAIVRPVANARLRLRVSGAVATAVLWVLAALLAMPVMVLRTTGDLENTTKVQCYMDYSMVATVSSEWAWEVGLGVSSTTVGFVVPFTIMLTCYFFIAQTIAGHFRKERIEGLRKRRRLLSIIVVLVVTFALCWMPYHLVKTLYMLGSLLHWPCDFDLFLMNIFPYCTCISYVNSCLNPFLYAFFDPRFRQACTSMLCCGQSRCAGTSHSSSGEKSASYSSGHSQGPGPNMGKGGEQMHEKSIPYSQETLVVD
CCR6 antag: blocks CCL20-driven beta-arrestin recruitment at human CCR6. P51684. CHO-K1 CCR6 PathHunter beta-arrestin, luminescence, CCL20-stimulated. inhibition, % at 20 µM. actives 0.49% (n = 340,000). AID 493098;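 active = compounds whose inhibition of the agonist-driven luminescence signal at 20 µM reaches about 50%, limit read from the data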;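 note: cells stimulated with CCL20 at 14 nM final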
APJ agonist: agonists of human APJ apelin receptor | actives 0.11% (n = 330,000) | P35414 | activation, % at 20 µM | CHO-K1 APJ PathHunter beta-arrestin, luminescence; 0% DMSO wells, 100% apelin;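 active = activation more than six SD over the plate average, tested at 20 µM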
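Assay system – PathHunter CHO-K1 APJ (AGTRL-1) beta-arrestin reporter cells · Compound – one dose, 20 µM compound, 1% DMSO · Timing – compound 90 min 25 °C, reagent 1 h · Measured by – luminescence from split beta-galactosidase complementation, Galacton Star/Emerald II substrate · Measure – beta-arrestin recruitment to APJ as agonist activity, luminescent signal · Benchmarks – DMSO vs Apelin-13 10 nM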
EBI2 antag: antagonists of human EBI2 receptor; inhibition, % at 5 µM; EBI2 beta-arrestin recruitment, luminescence, 7a,25-OHC stimulated; actives 0.81% (n = 360,000); in the data active = inhibition above about 38%;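 note: enzyme fragment complementation signal reports receptor beta-arrestin coupling in cells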
CXCR6 block: CXCR6 (human) receptor inhibition; CHO-K1 PathHunter CXCR6 beta-arrestin, luminescence; inhibition, % at 20 µM; actives 0.36% (n = 360,000); in the data active = inhibition above about 34%, passing the limit was not always enough;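 note: antagonist mode with CXCL16 agonist at 10 nM final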
APJ antag conf: APJ receptor antagonism confirmation. shares compounds with APJ antagonist. APJ beta-arrestin recruitment, luminescence, antagonist mode. inhibition, % at 20 µM. actives 66% (n = 950); in the data active = inhibition above about 50%
Each line names hits and unclear results; the compound was inactive in the other large screens (follow-up assays come after a bar, where shown). Hits are enriched below; roughly 1.5% of the tested compounds scored in any of these assays.

O=C1Nc2ccccc2C1Cc1ccccc1 (stereo unspecified)	none
O=[N+]([O-])c1ccc(O)c(/C=N/Nc2ccc(Cl)nn2)c1	APJ antagonist 55, CCR6 antag 90, EBI2 antag 77, CXCR6 block 79 | APJ antag conf 81
CC(=O)Nc1ccc(NCc2cccs2)cc1	APJ antagonist 104 | APJ antag conf inactive
CCOC(=O)C1CCCN(c2c(NCCN(CC)c3ccccc3)c(=O)c2=O)C1 (stereo unspecified)	APJ antagonist 40 | APJ antag conf inactive
c1ccc(C(c2ccccc2)c2ccn[nH]2)cc1	none
COc1ccc(CNC(=O)[C@H](Cc2ccccc2)NC(=O)C2CCNCC2)cc1	none
Cc1cc(C)n(CCNS(=O)(=O)c2ccc(C)c(C)c2)n1	none
Nc1nc(N)nc(Cc2ccccc2O)n1	none
CCN(CC)S(=O)(=O)c1cccc(N=Nc2c(O)c3ccccc3oc2=O)c1	APJ antagonist 40, CCR6 antag 59 | APJ antag conf inactive
CCn1c(CN2CCOCC2)nnc1SCC(=O)Nc1ccccc1Cl	none
CCOC(=O)c1ccc(N2N=C(C)/C(=C/C=C/c3ccco3)C2=O)cc1	none
COc1ccccc1CCN1CCCC(CN(C)C(=O)CCC(N)=O)C1 (stereo unspecified)	none
O=C(CSc1nnc(-c2cccs2)n1C1CC1)NC1CCS(=O)(=O)C1 (stereo unspecified)	none
CCn1c(SCC(=O)c2ccccc2)nc2sc3c(c2c1=O)CCN(C)C3	none
Cc1ccc(C)c(NCC(=O)c2ccc(Cl)cc2)c1	APJ antagonist 73, CCR6 antag 60 | APJ antag conf 88
O=C(OCC(=O)C12CC3CC(CC(C3)C1)C2)c1ccc(O)cc1O	none
COc1ccc(S(=O)(=O)NC(C)C(=O)Nc2ccc3c(c2)OCCO3)cc1OC (stereo unspecified)	APJ antagonist 47 | APJ antag conf inactive
Cc1ccccc1NCC(=O)c1ccc(Br)cc1	APJ antagonist 46 | APJ antag conf 99
CN(Cc1ccccc1F)C(=O)c1ccccc1Sc1ccccc1C#N	none
CCCCNC(=O)Oc1ccc(C(=O)N2c3ccccc3NC(=O)C2C)cc1 (stereo unspecified)	none
COc1ccc(CNC(=O)CN(Cc2ccco2)C(=O)CNS(=O)(=O)c2ccc(F)cc2)cc1	APJ antagonist 41 | APJ antag conf inactive
N#Cc1cnn2c3c(cnc12)C(=O)N1CCc2ccccc2C1C3 (stereo unspecified)	APJ antagonist 48 | APJ antag conf inactive
Cc1cc(C(C)(C)C)oc1C(=O)O	none
Cc1c(N=C2C=C(Br)C(=O)C(Br)=C2)c(=O)n(-c2ccccc2)n1C	none
COc1cc2c(cc1OC)[C@H](C)N(C(=O)NCc1ccccc1)CC2	none
CCOc1ccc(NC(=O)COC(=O)Cc2ccsc2)cc1	none
O=C(NNc1ccc(O)cc1)c1ccc(Br)cc1	APJ antagonist 86, CCR6 antag 101, EBI2 antag 59, CXCR6 block 70 | APJ antag conf 139
O=c1c2cc(Br)ccc2[nH]c(=S)n1Cc1ccccn1	APJ antagonist 59, CCR6 antag 56, CXCR6 block 51 | APJ antag conf 93
c1ccc(-c2nc(-c3ccco3)cs2)nc1	APJ antagonist 53 | APJ antag conf inactive
CCc1nc2c(OCc3cccc(Cl)c3)cccn2c1N(C)C(=O)CC(C)C	none (no result: APJ antagonist, CCR6 antag, APJ agonist)
Cc1ccc(N2CCN(S(=O)(=O)c3c(C)nc4scc(C)n4c3=O)CC2)c(C)c1	none
Cc1ccc(C(=O)CNc2cc(C)ccc2C)cc1	APJ antagonist 43, CCR6 antag 73 | APJ antag conf 118
O=C(NNc1ccc(Cl)cc1)c1sccc1Cl	APJ antagonist 62 | APJ antag conf 98
Cc1ccc(C(C[N+](=O)[O-])Sc2ccc(N)cc2)cc1 (stereo unspecified)	APJ antagonist 46, CCR6 antag 52, CXCR6 block 53 | APJ antag conf 74
CN(C)S(=O)(=O)n1cc(/C=C(\NC(=O)c2ccccc2F)C(=O)N2CCOCC2)c2ccccc21	none
COc1cccc(/C=C2\CC(C)Cc3c2nc2ccccc2c3C(=O)O)c1OC (stereo unspecified)	APJ antagonist 49 | APJ antag conf inactive
CCCOc1ccc(C(=O)NNC(=S)NC(=O)CC)cc1	APJ antagonist 54, CCR6 antag 78, CXCR6 block 48 | APJ antag conf 94
O=C(CNc1ccccc1C(=O)O)c1ccccc1	APJ antagonist 41, CCR6 antag 79, CXCR6 block 68 | APJ antag conf 149
CN(Cc1ccccc1)C(=O)COC(=O)c1cc(=O)c2ccccc2o1	none
O=C1C=C(N2CCOCC2)CO1	APJ antagonist 42 | APJ antag conf inactive
NS(=O)(=O)c1ccc(NNC(=O)c2ccc(Br)o2)c([N+](=O)[O-])c1	APJ antagonist 52, CCR6 antag 69 | APJ antag conf 82
O=C(Nc1nc2ccc(F)cc2s1)c1ccccn1	APJ antagonist 77, CCR6 antag 65 (no result: EBI2 antag, CXCR6 block) | APJ antag conf 68
CCCn1c2ccccc2c2nnc(SCC(=O)Nc3cc(C)on3)nc21	none
CC1=NN(c2ccc(C(=O)OC(C)C)cc2)C(=O)/C1=C\C=C\c1ccco1	APJ antagonist 57 | APJ antag conf 51
COc1ccc(Nc2nc(Nc3ccc(OC)cc3)nc(-n3[nH]c(=O)c(C)c3C)n2)cc1	APJ antagonist 58 | APJ antag conf inactive
COc1ccc(NC(=O)C(Cl)=C(Cl)Cl)cn1	none
CCOC(=O)C1CCN(c2nc(C)nc3c2oc2ccccc23)CC1	APJ antagonist 45 | APJ antag conf inactive
Cc1cc(C)c(Cn2cnc(-c3ccc([N+](=O)[O-])cc3)c2)c(C)c1	none
CNc1ccc(-c2cccc(CO)c2)cn1	none (no result: APJ antagonist, CCR6 antag, APJ agonist)
CC(C)c1ccc(OCC(=O)NNC(=S)NC(=O)c2ccco2)c(Br)c1	none
COc1ccccc1C(=O)N1CCN(Cc2cccnc2)CC1	none
COc1cc(N/N=C(\C)c2ccc(N)cc2)nc(-c2ccccc2)n1	none
O=C(NCc1ccccc1F)C1CCCN(C(=O)Nc2ccc(F)cc2)C1 (stereo unspecified)	none
CN(C)S(=O)(=O)n1cc(/C=C(\NC(=O)c2ccccc2Cl)C(=O)N2CCOCC2)c2ccccc21	APJ antagonist 50 | APJ antag conf inactive
CC(O)[C@@H](NC(=O)C1CCC(CNC(=O)[C@H](Cc2ccccc2)NC(=O)OC(C)(C)C)CC1)C(=O)O (stereo partly specified)	none
Cc1cccc(N2CCN(C(=O)c3ccncc3)CC2C)c1 (stereo unspecified)	none
O=C(CCC(=O)Nc1ccc(Br)cc1)N/N=C/c1cc([N+](=O)[O-])ccc1O	APJ antagonist 42, CCR6 antag 65 | APJ antag conf inactive
Cc1ccc(C)c(N=Nc2ccc(O)c3ncccc23)c1	APJ antagonist 45, CCR6 antag 63 | APJ antag conf 74
